Source: ChEMBL document CHEMBL3046592, “Organophosphorus derivatives containing piperazine dithiosemicarbazones as chemotherapeutants against fungal pathogens of sugarcane” (2005)
≈ marks a conversion by molar mass, not a printed value.

Experiments:
Assay type in all cases: functional
Conditions in all cases: 168 h
Curvularia pallescens [1] = assay: Fungicidal activity against Cochliobolus pallescens assessed as mycelial inhibition at 1000 ppm at 28 +/- 2 degC measured after 7 days by food poison technique
Outline: (§1)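 Poisoned-food test on oatmeal agar. The compound was dissolved in 0.5 cm3 of solvent and mixed into the medium to give the stated ppm. Controls received the same amount of solvent only. A 5 mm mycelial disk, cut from the periphery of a 2-week-old culture, was placed at the plate centre. Plates were incubated 7 days at 28 ± 2 °C, in triplicate. Percent inhibition = (dc − dt)/dc × 100, using mean colony diameters of control (dc) and treatment (dt).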

Curvularia pallescens [2] = assay: Fungicidal activity against Cochliobolus pallescens assessed as mycelial inhibition at 10 ppm at 28 +/- 2 degC measured after 7 days by food poison technique; outline: as §1
Curvularia pallescens [3] = assay: Fungicidal activity against Cochliobolus pallescens assessed as mycelial inhibition at 100 ppm at 28 +/- 2 degC measured after 7 days by food poison technique; outline: as §1
Fusarium oxysporum [4] = assay: Fungicidal activity against Fusarium oxysporum assessed as mycelial inhibition at 1000 ppm at 28 +/- 2 degC measured after 7 days by food poison technique; outline: as §1
Fusarium oxysporum [5] = assay: Fungicidal activity against Fusarium oxysporum assessed as mycelial inhibition at 100 ppm at 28 +/- 2 degC measured after 7 days by food poison technique; outline: as §1
Colletotrichum falcatum [6] = assay: Fungicidal activity against Glomerella tucumanensis assessed as mycelial inhibition at 1000 ppm at 28 +/- 2 degC measured after 7 days by food poison technique; outline: as §1
Fusarium oxysporum [7] = assay: Fungicidal activity against Fusarium oxysporum assessed as mycelial inhibition at 10 ppm at 28 +/- 2 degC measured after 7 days by food poison technique; outline: as §1
Colletotrichum falcatum [8] = assay: Fungicidal activity against Glomerella tucumanensis assessed as mycelial inhibition at 100 ppm at 28 +/- 2 degC measured after 7 days by food poison technique; outline: as §1
Colletotrichum falcatum [9] = assay: Fungicidal activity against Glomerella tucumanensis assessed as mycelial inhibition at 10 ppm at 28 +/- 2 degC measured after 7 days by food poison technique; outline: as §1
Curvularia pallescens [10] = assay: Fungicidal activity against Cochliobolus pallescens assessed as mycelial inhibition at 28 +/- 2 degC measured after 7 days by food poison technique
Fusarium oxysporum [11] = assay: Fungicidal activity against Fusarium oxysporum assessed as mycelial inhibition at 28 +/- 2 degC measured after 7 days by food poison technique
Colletotrichum falcatum [12] = assay: Fungicidal activity against Glomerella tucumanensis assessed as mycelial inhibition at 28 +/- 2 degC measured after 7 days by food poison technique

Compound	inhibition at 1000 ppm (Curvularia pallescens [1]) [%]	inhibition at 10 ppm (Curvularia pallescens [2]) [%]	inhibition at 100 ppm (Curvularia pallescens [3]) [%]	inhibition at 1000 ppm (Fusarium oxysporum [4]) [%]	inhibition at 100 ppm (Fusarium oxysporum [5]) [%]	inhibition at 1000 ppm (Colletotrichum falcatum [6]) [%]	inhibition at 10 ppm (Fusarium oxysporum [7]) [%]	inhibition at 100 ppm (Colletotrichum falcatum [8]) [%]	inhibition at 10 ppm (Colletotrichum falcatum [9]) [%]	MIC (Curvularia pallescens [10]) [µg/mL]	MIC (Fusarium oxysporum [11]) [µg/mL]	MIC (Colletotrichum falcatum [12]) [µg/mL]
CCOP(=O)(OCC)S/C(=N\N=C\c1ccc([N+](=O)[O-])cc1)N1CCN(/C(=N\N=C\c2ccc([N+](=O)[O-])cc2)SP(=O)(OCC)OCC)CC1	89.2	35.6	58.2	62.6	40.2	65.2	27.5	40.8	25.8			
S=C(N/N=C/c1ccccc1Cl)N1CCN(C(=S)N/N=C/c2ccccc2Cl)CC1	66.2	27.4	47.3	69.2	42	60.3	25.5	30.8	21.2			
CCOP(=O)(OCC)S/C(=N/N=C/c1ccccc1Cl)N1CCN(/C(=N\N=C\c2ccccc2Cl)SP(=O)(OCC)OCC)CC1	88.2	47.7	86.8	100	82.4	85.6	56.8	70.6	55.2			
S=C(N/N=C/c1ccc(Cl)cc1)N1CCN(C(=S)N/N=C/c2ccc(Cl)cc2)CC1	68.4	38.5	49.2	64.8	41.6	68.2	28.7	35.4	24.8			
CCOP(=O)(OCC)S/C(=N/N=C/c1ccc(Cl)cc1)N1CCN(/C(=N\N=C\c2ccc(Cl)cc2)SP(=O)(OCC)OCC)CC1	100	66.6	88.2	100	76.2	100	37.8	72.8	42.5	1000 (≈ 1.33 mM)	1000 (≈ 1.33 mM)	1000 (≈ 1.33 mM)
S=C(N/N=C/c1ccccc1)N1CCN(C(=S)N/N=C/c2ccccc2)CC1	57.4	20.6	32.1	48.8	25.6	53.6	14.3	28.9	14.1			
CCOP(=O)(OCC)S/C(=N/N=C/c1ccccc1)N1CCN(/C(=N\N=C\c2ccccc2)SP(=O)(OCC)OCC)CC1	75	32.8	49.5	66.5	35.6	73.4	24.8	40.2	25.8			
COc1ccc(/C=N/NC(=S)N2CCN(C(=S)N/N=C/c3ccc(OC)cc3)CC2)cc1	67.2	28.6	45.8	66.8	40.2	65.9	35.3	37.6	22.1			
CCOP(=O)(OCC)S/C(=N/N=C/c1ccc(OC)cc1)N1CCN(/C(=N\N=C\c2ccc(OC)cc2)SP(=O)(OCC)OCC)CC1	100	42.2	80.5	100	70.6	100	53.2	58.6	36.4	1000 (≈ 1.35 mM)	1000 (≈ 1.35 mM)	1000 (≈ 1.35 mM)
O=[N+]([O-])c1ccc(/C=N/NC(=S)N2CCN(C(=S)N/N=C/c3ccc([N+](=O)[O-])cc3)CC2)cc1	59.6	22.7	31.1	44.8	23.9	46.6	16.2	24.3	11.6			
COC(=O)Nc1nc2ccccc2[nH]1 [CARBENDAZIM]										4000 (≈ 20.9 mM)	3000 (≈ 15.7 mM)	4000 (≈ 20.9 mM)
COC(=O)NC(=S)Nc1ccccc1NC(=S)NC(=O)OC [THIOPHANATE METHYL]										4000 (≈ 11.7 mM)	4000 (≈ 11.7 mM)	4000 (≈ 11.7 mM)
